Published values gathered from unrelated publications.
ABL1: Tyrosine-protein kinase ABL1 (ABL1, Homo sapiens, UniProt P00519)

For `Nc1ncc(-c2nc(N3CCOCC3)nc(N3CCOCC3)n2)c(C(F)F)n1`, the remaining binding was 89% (Tyrosine-protein kinase ABL1, non-phosphorylated (ABL1, Homo sapiens, UniProt P00519, T315I); binding; competition with immobilised ligand; 10 µM).
The remaining binding of `Cn1cncc1[C@](O)(COc1ccc(C#N)cc1-c1ccc(OC(F)(F)F)cc1)c1ccc(C#N)cc1` is reported as 100% (Tyrosine-protein kinase ABL1, phosphorylated (ABL1, Homo sapiens, UniProt P00519); cell-free assay; competition with immobilised ligand; 1 µM).
For `C#Cc1n[nH]c2c(-c3cn(C(C)c4ccccn4)c(=O)[nH]c3=O)cc(F)cc12` (stereo not shown), the inhibition was -8.5% (ABL1; enzyme activity; inhibitor; 1 µM).
The remaining binding of `Cc1nn(C)cc1-c1nc2c(N3CCN(Cc4ccc(Cl)cc4)CC3)c(Cl)cnc2[nH]1` is reported as 84% (Tyrosine-protein kinase ABL1, phosphorylated (ABL1, Homo sapiens, UniProt P00519, Q252H); binding; competition with immobilised ligand; 1 µM).
For `Cn1cc(-c2cccc(N3CCc4c(sc5c4CC(C)(C)C5)C3=O)c2CO)cc(Nc2ccncn2)c1=O`, the inhibition was -1% (ABL1; enzyme activity; inhibitor; 1 µM).
`Cc1ncc(C)n2nc(/C=C/c3nc(N4CCCC4)cc(N4CCOCC4)n3)nc12` has an inhibition of 14% (ABL1; enzyme activity; inhibitor; 10 µM).
For `O=c1[nH]c2ccccc2n1C1CCN(Cc2ccc(-c3[nH]c4cc5ncnc5cc4nc3-c3ccccc3)cc2)CC1`, the remaining signal was 98.2% (ABL1; cell-free assay; 0.5 µM).
For `Cn1cc(-c2cc(F)cc(N3CCn4c(cc5c4CCCC5)C3=O)c2CO)cc(Nc2ccc(N3CCN(C4COC4)CC3)cn2)c1=O`, the inhibition was 3% (Tyrosine-protein kinase ABL1 (ABL1, Homo sapiens, UniProt P00519, Y253F); enzyme activity; inhibitor; 0.1 µM).
The remaining binding of `N#CC1(c2ccccn2)CCN(Cc2cc(C(=O)O)c(=O)n3ccccc23)CC1` is reported as 84% (Tyrosine-protein kinase ABL1, phosphorylated (ABL1, Homo sapiens, UniProt P00519, F317L); cell-free assay; competition with immobilised ligand; 1 µM).
The inhibition of `O=C(Nc1cccnn1)N1CCN([C@@H]2CCOc3cc(C(F)(F)F)ccc32)CC1` is reported as -3% (ABL1; enzyme activity; inhibitor; 20 µM).
